Among the data in paper PMC10896134 (Pharmaceutical Biology, 2024) are IC50 values, retold here.

Where only a bound is given, the exact number is not on record here.

A word on the IC50: it is the concentration needed to halve the response being measured.

Assay in all cases: Antiproliferation assay
Type in all cases: cell-based

The test system of one assay is H446. To be noted: Homo sapiens, NCI-H446, 24 h, read-out: IC50 = mean ± SD, H446. The method, boiled down: (§1)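 Cell lines were grown at 37 °C under 5% CO2 in their own media: A549 in DMEM/F12, H446 in RPMI 1640, and HeLa, MCF-7, L02 and BEAS-2B in high-glucose DMEM with L-glutamine, with 10% FBS and penicillin/streptomycin. Cells were seeded in 96-well plates and exposed to test compounds or reference agents at 37 °C for 24 h. CCK-8 was added for 2 h and absorbance read at 450 nm.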

The next assay relates to BEAS-2B. As to conditions: Homo sapiens, 24 h, read-out: IC50 = mean ± SD, BEAS-2B. The essentials: as §1
For the next assay, the system named is A549. To be noted: Homo sapiens, A549, 24 h, read-out: IC50 = mean ± SD, A549. The method, boiled down: as §1
Another assay deals with MCF-7. As to conditions: Homo sapiens, MCF7, 24 h, read-out: IC50 = mean ± SD, MCF-7. The essentials:
as §1

Another assay deals with L02. To be noted: Homo sapiens, L02, 24 h, read-out: IC50 = mean ± SD, L02. The method, boiled down: as §1
The test system of the next assay is Hela. As to conditions: Homo sapiens, 24 h, read-out: IC50 = mean ± SD, Hela. The essentials:
as §1

For the molecule `COc1cc([C@@H]2c3cc4c(cc3[C@H](OC(=O)CCCc3ccc(NS(=O)(=O)c5ccc(F)cc5F)cc3)[C@H]3COC(=O)[C@H]23)OCO4)cc(OC)c1OC` [Compound E9, (5R,5aR,8aR,9R)-8-oxo-9-(3,4,5-trimethoxyphenyl)-5,5a,6,8,8a,9-hexahydrofuro [3′,4′:6,7]naphtho[2,3-d][1,3]dioxol-5-yl4-(4-((2,4-difluorophenyl)sulfonamido)phenyl)butanoate], the IC50 was 9.27 ± 0.74 µM with H446; 99.3 ± 3.53 µM in the assay on BEAS-2B; 0.55 ± 0.17 µM in the assay with A549; 4.97 ± 0.53 µM in the assay on MCF-7; greater than 100 µM with L02; 62 ± 1.58 µM in the assay on Hela.
For the molecule `COc1cc([C@@H]2c3cc4c(cc3[C@H](O)[C@H]3COC(=O)[C@H]23)OCO4)cc(OC)c1OC` [PPT, Podophyllotoxin, reference compound], the IC50 in the assay on H446 turned out to be 3.69 ± 0.38 µM; in the assay on BEAS-2B, 8.91 ± 0.72 µM; in the assay on A549, 14.7 ± 1.14 µM; in the assay on MCF-7 it was 11.7 ± 0.45 µM; with L02, 9.42 ± 0.74 µM; in the assay on Hela, 15.3 ± 0.58 µM.
As to `COc1cc([C@@H]2c3cc4c(cc3[C@H](OC(=O)CCCc3ccc(NS(=O)(=O)c5cc([N+](=O)[O-])ccc5C)cc3)[C@H]3COC(=O)[C@H]23)OCO4)cc(OC)c1OC` [Compound E15, (5R,5aR,8aR,9R)-8-oxo-9-(3,4,5-trimethoxyphenyl)-5,5a,6,8,8a,9-hexahydrofuro [3′,4′:6,7]naphtho[2,3-d][1,3]dioxol-5-yl4-(4-((2-methyl-5-nitrophenyl)sulfonamido)phenyl)butanoate], the IC50 in the assay with H446 was 36.6 ± 1.59 µM; in the assay with BEAS-2B, 97.3 ± 1.41 µM; in the assay on A549, 7.34 ± 1.32 µM; in the assay on MCF-7, 59.25 ± 0.42 µM; in the assay on L02, greater than 100 µM; in the assay on Hela it was 16.9 ± 1.01 µM.
Regarding `COc1cc([C@@H]2c3cc4c(cc3[C@H](OC(=O)CCCc3ccc(NS(=O)(=O)c5ccc(C)cc5)cc3)[C@H]3COC(=O)[C@H]23)OCO4)cc(OC)c1OC` [Compound E12, (5R,5aR,8aR,9R)-8-oxo-9-(3,4,5-trimethoxyphenyl)-5,5a,6,8,8a,9-hexahydrofuro [3′,4′:6,7]naphtho[2,3-d][1,3]dioxol-5-yl4-(4-((4-methylphenyl)sulfonamido)phenyl)butanoate], the IC50 in the assay on H446 is 27.2 ± 2.06 µM; in the assay with BEAS-2B, 79.3 ± 1.07 µM; in the assay on A549, 27 ± 1.33 µM; in the assay on MCF-7, 36.8 ± 0.56 µM; with L02 it was greater than 100 µM; in the assay with Hela, 36.1 ± 1.49 µM.
For `COc1cc([C@@H]2c3cc4c(cc3[C@H](OC(=O)CCCc3ccc(NS(=O)(=O)c5ccc(C(F)(F)F)cc5)cc3)[C@H]3COC(=O)[C@H]23)OCO4)cc(OC)c1OC` [Compound E8, (5R,5aR,8aR,9R)-8-oxo-9-(3,4,5-trimethoxyphenyl)-5,5a,6,8,8a,9-hexahydrofuro [3′,4′:6,7]naphtho[2,3-d][1,3]dioxol-5-yl4-(4-((4-(trifluoromethyl)phenyl)sulfonamido)phenyl)butanoate], the IC50 in the assay on H446 is 29.18 ± 0.29 µM; with BEAS-2B, greater than 100 µM; in the assay with A549, 19.5 ± 1.09 µM; in the assay with MCF-7, 21.2 ± 0.52 µM; in the assay with L02 it was greater than 100 µM; in the assay with Hela it was 51.8 ± 1.27 µM.
Consider `COc1cc([C@@H]2c3cc4c(cc3[C@H](OC(=O)CCCc3ccc(NS(=O)(=O)c5ccccc5F)cc3)[C@H]3COC(=O)[C@H]23)OCO4)cc(OC)c1OC` [Compound E7, (5R,5aR,8aR,9R)-8-oxo-9-(3,4,5-trimethoxyphenyl)-5,5a,6,8,8a,9-hexahydrofuro [3′,4′:6,7]naphtho[2,3-d][1,3]dioxol-5-yl4-(4-((2-fluorophenyl)sulfonamido)phenyl)butanoate], for which the IC50 with H446 is greater than 100 µM; in the assay on BEAS-2B it was greater than 100 µM; in the assay with A549, 20.2 ± 0.79 µM; in the assay on MCF-7 it was 18.9 ± 0.81 µM; in the assay on L02, greater than 100 µM; in the assay on Hela, 13.6 ± 0.71 µM.
Consider `COc1cc([C@@H]2c3cc4c(cc3[C@H](OC(=O)CCCc3ccc(NS(=O)(=O)c5c(F)cccc5F)cc3)[C@H]3COC(=O)[C@H]23)OCO4)cc(OC)c1OC` [Compound E10, (5R,5aR,8aR,9R)-8-oxo-9-(3,4,5-trimethoxyphenyl)-5,5a,6,8,8a,9-hexahydrofuro [3′,4′:6,7]naphtho[2,3-d][1,3]dioxol-5-yl4-(4-((2,6-difluorophenyl)sulfonamido)phenyl)butanoate], for which the IC50 in the assay on H446 is 7.28 ± 0.96 µM; with BEAS-2B, greater than 100 µM; in the assay on A549, 0.95 ± 0.22 µM; with MCF-7, 8.4 ± 0.79 µM; in the assay with L02, greater than 100 µM; with Hela, 27.5 ± 2.54 µM.
Regarding `COc1cc([C@@H]2c3cc4c(cc3[C@H](OC(=O)CCCc3ccc(NS(=O)(=O)c5ccc([N+](=O)[O-])cc5)cc3)[C@H]3COC(=O)[C@H]23)OCO4)cc(OC)c1OC` [Compound E14, (5R,5aR,8aR,9R)-8-oxo-9-(3,4,5-trimethoxyphenyl)-5,5a,6,8,8a,9-hexahydrofuro [3′,4′:6,7]naphtho[2,3-d][1,3]dioxol-5-yl4-(4-((4-nitrophenyl)sulfonamido)phenyl)butanoate], the IC50 in the assay on H446 was 29.4 ± 2.54 µM; in the assay with BEAS-2B, greater than 100 µM; in the assay on A549, 11 ± 2.51 µM; with MCF-7, 59.9 ± 1.71 µM; in the assay with L02, greater than 100 µM; with Hela, 26.8 ± 0.63 µM.
For the molecule `CCCc1ccc(S(=O)(=O)Nc2ccc(CCCC(=O)O[C@H]3c4cc5c(cc4[C@@H](c4cc(OC)c(OC)c(OC)c4)[C@H]4C(=O)OC[C@@H]43)OCO5)cc2)cc1` [Compound E3, (5R,5aR,8aR,9R)-8-oxo-9-(3,4,5-trimethoxyphenyl)-5,5a,6,8,8a,9-hexahydrofuro [3′,4′:6,7]naphtho[2,3-d][1,3]dioxol-5-yl4-(4-((4-propylphenyl)sulfonamido)phenyl)butanoate], the IC50 in the assay with H446 is 11 ± 0.47 µM; in the assay with BEAS-2B it was 73.6 ± 1.35 µM; in the assay with A549 it was 17.8 ± 1.11 µM; with MCF-7 it was 18.7 ± 0.95 µM; in the assay with L02, greater than 100 µM; in the assay on Hela, 39.2 ± 0.56 µM.
In the case of `COc1cc([C@@H]2c3cc4c(cc3[C@H](OC(=O)CCCc3ccc(NS(=O)(=O)c5cccc(F)c5)cc3)[C@H]3COC(=O)[C@H]23)OCO4)cc(OC)c1OC` [Compound E6, (5R,5aR,8aR,9R)-8-oxo-9-(3,4,5-trimethoxyphenyl)-5,5a,6,8,8a,9-hexahydrofuro [3′,4′:6,7]naphtho[2,3-d][1,3]dioxol-5-yl4-(4-((3-fluorophenyl)sulfonamido)phenyl)butanoate], the IC50 in the assay with H446 was 6.07 ± 0.25 µM; in the assay with BEAS-2B, 94.3 ± 2.66 µM; in the assay with A549 it was 1.08 ± 0.32 µM; with MCF-7, 25.9 ± 1.34 µM; in the assay with L02 it was greater than 100 µM; in the assay with Hela, 12.7 ± 0.69 µM.
`COc1cc([C@@H]2c3cc4c(cc3[C@H](OC(=O)CCCc3ccc(NS(=O)(=O)c5ccccc5)cc3)[C@H]3COC(=O)[C@H]23)OCO4)cc(OC)c1OC` [Compound E1, (5R,5aR,8aR,9R)-8-oxo-9-(3,4,5-trimethoxyphenyl)-5,5a,6,8,8a,9-hexahydrofuro [3′,4′:6,7]naphtho[2,3-d][1,3]dioxol-5-yl 4-(4-(phenylsulfonamido)phenyl)butanoate]: the IC50 in the assay with H446 is 22.9 ± 1.33 µM; with BEAS-2B it was 83.6 ± 1.85 µM; with A549, 2.73 ± 0.36 µM; in the assay with MCF-7, 25 ± 1.11 µM; in the assay on L02 it was greater than 100 µM; in the assay with Hela it was greater than 100 µM.
Take `COc1cc([C@@H]2c3cc4c(cc3[C@H](OC(=O)CCCc3ccc(NS(=O)(=O)c5cccc([N+](=O)[O-])c5)cc3)[C@H]3COC(=O)[C@H]23)OCO4)cc(OC)c1OC` [Compound E13, (5R,5aR,8aR,9R)-8-oxo-9-(3,4,5-trimethoxyphenyl)-5,5a,6,8,8a,9-hexahydrofuro [3′,4′:6,7]naphtho[2,3-d][1,3]dioxol-5-yl4-(4-((3-nitrophenyl)sulfonamido)phenyl)butanoate]: the IC50 with H446 was 9.92 ± 0.92 µM; in the assay with BEAS-2B it was greater than 100 µM; in the assay with A549, 4.94 ± 0.42 µM; in the assay on MCF-7, 42 ± 1.35 µM; with L02 it was 48.1 ± 1.09 µM; with Hela, 51.3 ± 1.15 µM.
For the molecule `COc1cc([C@@H]2c3cc4c(cc3[C@H](OC(=O)CCCc3ccc(NS(=O)(=O)c5ccc(Br)cc5)cc3)[C@H]3COC(=O)[C@H]23)OCO4)cc(OC)c1OC` [Compound E4, (5R,5aR,8aR,9R)-8-oxo-9-(3,4,5-trimethoxyphenyl)-5,5a,6,8,8a,9-hexahydrofuro [3′,4′:6,7]naphtho[2,3-d][1,3]dioxol-5-yl4-(4-((4-bromophenyl)sulfonamido)phenyl)butanoate], the IC50 with H446 is 17.4 ± 0.95 µM; with BEAS-2B, greater than 100 µM; with A549, 2.57 ± 0.98 µM; with MCF-7, 70.91 ± 0.47 µM; with L02, greater than 100 µM; with Hela, 18.4 ± 0.22 µM.
Take `COc1cc([C@@H]2c3cc4c(cc3[C@H](OC(=O)CCCc3ccc(NS(=O)(=O)c5ccccc5[N+](=O)[O-])cc3)[C@H]3COC(=O)[C@H]23)OCO4)cc(OC)c1OC` [Compound E11, (5R,5aR,8aR,9R)-8-oxo-9-(3,4,5-trimethoxyphenyl)-5,5a,6,8,8a,9-hexahydrofuro [3′,4′:6,7]naphtho[2,3-d][1,3]dioxol-5-yl4-(4-((2-nitrophenyl)sulfonamido)phenyl)butanoate]: the IC50 in the assay with H446 was 10.5 ± 2.08 µM; with BEAS-2B it was greater than 100 µM; in the assay on A549, 27.8 ± 1.51 µM; in the assay on MCF-7 it was 8.07 ± 0.63 µM; in the assay on L02 it was greater than 100 µM; in the assay with Hela it was 46.7 ± 2.04 µM.
